High-throughput results (PubChem BioAssay)
tolC growth inh – growth inhibitors of E. coli tolC mutant, primary screen, strain BW25113 ΔtolC::kan, 384-well | growth inhibition, % at 10 µM (by protocol) | OD615 | actives 2.2% (n = 65,000) | AID 573, 2007;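 active = growth inhibition at or above a cutoff equal to the mean over every tested compound plus 3 SD, cut at about 60% in these data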;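 also: growth measured after 20 h incubation at 37 °C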
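Doses: one dose of 10 µM final / Material: E. coli BW25113 ΔtolC::kan, tolC deletion mutant strain / Buffer or medium: LB with kanamycin 50 µg/mL / Evaluation: percent growth inhibition / Detection: optical density read at 615 nm / Incubation: 37 °C, 20 h exposure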
Ecoli WT expand – growth inhibitors of wild-type E. coli, primary screen, strain BW25113, expanded library, OD600. OD600 absorbance. growth inhibition, % at 100 µM. actives 0.15% (n = 98,000). AID 710, 2007;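 active = growth inhibition above about 50% at one test dose, limit read from the data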;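 also: growth measured after 20 h incubation at 37 °C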
HePTP inh – inhibitors of human HePTP phosphatase, primary screen, biochemical, absorbance, leukemia target; Tyrosine-protein phosphatase non-receptor type 7 (Homo sapiens), P35236; recombinant HePTP phosphatase activity, OD absorbance; inhibition, % at 20 µM; actives 0.64% (n = 110,000); in the data active = inhibition above about 50%;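 also: plate controls were vehicle for no effect and reference inhibitor for full effect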
Target sequence (P35236 whole entry, looked up): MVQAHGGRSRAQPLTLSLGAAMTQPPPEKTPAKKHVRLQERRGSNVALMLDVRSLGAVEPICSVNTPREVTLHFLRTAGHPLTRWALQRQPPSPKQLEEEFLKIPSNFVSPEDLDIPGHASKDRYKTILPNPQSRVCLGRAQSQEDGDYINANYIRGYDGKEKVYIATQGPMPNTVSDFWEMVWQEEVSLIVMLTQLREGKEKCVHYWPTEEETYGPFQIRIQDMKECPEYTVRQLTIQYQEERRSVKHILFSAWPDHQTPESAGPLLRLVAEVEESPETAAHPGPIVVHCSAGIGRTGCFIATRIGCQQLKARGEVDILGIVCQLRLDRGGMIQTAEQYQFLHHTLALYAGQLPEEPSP
PostGolgi ctrl – growth inhibition of yeast control strain, primary screen, counter-screen for post-Golgi transport modulator project | AID 738, 2007 | efflux-deficient yeast background strain, growth absorbance A615, 16 h | inhibition, % at 10 µM | actives 5% (n = 98,000)
PostGolgi yeast – phenotypic screen on post-Golgi transport, primary screen; post-Golgi transport phenotypic cell assay; inhibition, % at 10 µM; actives 0.9% (n = 98,000);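 also: yeast cells grown in 1536-well plates; yeast grown about 18 h at 30C before absorbance read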
PLAP act – PLAP enzyme activators, biochemical, luminescence, HTS | activation fold at 20 µM | actives 1.2% (n = 96,000) | purified PLAP enzyme, luminescent substrate read-out; stronger effect = higher value | AID 696, 2007; in the data active = activation fold above about 2
Starred values were filed as active, the others as inactive; / = not tested or not shown. Shown are actives, neighbours in structure and some others; about 5.4% of the full set was active somewhere. Rule as the data show it, unless noted: active = inhibition above about 30%; inactive = the rest.

SMILES	tolC growth inh	Ecoli WT expand	HePTP inh	PostGolgi ctrl	PostGolgi yeast	PLAP act
c1ccc(-n2nnnc2Oc2cccc3cccnc23)cc1	91.4*	1.0	10.5	28.6	-3.2	1.2
CC1CCCC(C)N1C(=O)c1cc(F)c(F)cc1Cl (stereo not given)	-4.8	13.0	2.9	37.0*	-6.4	0.9
Cc1cccc(NC(=S)NNC(=O)c2ccco2)c1	/	10.0	/	-3.1	2.6	2.1*
Cc1ccc2nc3sc(C(=O)Nc4ccc(N5CCOCC5)cc4)c(N)c3cc2c1	/	0.0	/	-3.3	16.6	1
CCCCOc1ccc(C(=O)OCCN2CCCCC2)c(O)c1	/	/	4.9	/	/	/
COCCCNCC(=O)Nc1ccc(OC(F)(F)F)cc1	-15.5	-12.0	2.4	42.5*	9.3	/
c1ccc2c(c1)CCN(c1nc3cc4c(cc3s1)OCCO4)C2	64.5*	-7.0	2.3	11.0	-5.6	0.9
CCOc1ccc(CN(C(=O)c2oc3cc(C)ccc3c2C)C2CCS(=O)(=O)C2)cc1 (stereo not given)	/	-6.0	/	35.3*	4.2	1.5
CCN1CCN(c2nc3ccccc3nc2C(C#N)S(=O)(=O)c2ccc(C)c(C)c2)CC1 (stereo not given)	/	6.0	/	6.0	3.3	2*
c1coc(CNc2c3c(nc4ccccc24)CCC3)c1	12.2	32.0	0.4	2.9	0.3	0.7
Cn1c(-c2ccccc2)cnc1SCc1nc2ccccc2c(=O)[nH]1	24.2	8.0	11.0	2.3	1.4	2.5*
COc1ccc(/C(O)=C2/C(=O)C(=O)N(CCCCCC(=O)O)C2c2cccc([N+](=O)[O-])c2)cc1 (stereo not given)	/	/	-13.4	/	/	/
Cn1c(N2CCOCC2)nc2c1c(=O)n(Cc1ccc(Cl)c(Cl)c1)c(=O)n2C	4.7	-3.0	5.9	40.2*	-9.9	1.5
Cc1ccc(C(C)C)c(OCC(=O)Nc2ccc(NC(=O)c3ccco3)cc2)c1	/	/	-1.7	/	/	/
CCOCCCn1c(=S)[nH]c2ncccc2c1=O	1.0	-9.0	7.2	32.8*	6.5	1.1
CSc1nc(C)c(CC(=O)c2ccc(Br)cc2)c(C)c1C#N	/	/	1.3	/	/	/
Cc1cc(/C=N/n2cnnc2)c(C)n1-c1ccc(OCc2ccccc2F)cc1	43.5	-6.0	-6.6	64.6*	7.2	1.1
CCOc1ccc(C(=O)Nc2ccc(OC(F)(F)F)cc2)cc1	/	/	103.0*	/	/	/
O=C(Nc1ccccc1O)c1ccc2c(c1)OCCO2	/	/	1.6	/	/	/
Cc1cc(C)cc(-n2c(C)cc(/C=N/NC(=O)CSc3ncccn3)c2C)c1	/	8.0	/	18.1	41.2*	1.3
O=C1NC(=S)N(c2ccc(F)cc2)C(=O)/C1=C/c1ccc(-c2cccc(C(=O)O)c2)o1	/	/	44.3	/	/	/
Cc1ccc(C(=O)CC2(O)C(=O)N(CCc3ccccc3)c3ccc(Br)cc32)o1 (stereo not given)	33.3	-6.0	7.7	19.1	31.2*	1.5
Cc1cc(/C=N/n2cnnc2)c(C)n1-c1ccc(I)cc1	/	/	7.1	/	/	/
CC(C)(C)C1CCc2c(sc(N)c2C(N)=O)C1 (stereo not given)	16.1	9.0	5.3	-1.4	-7.0	1.5
O=C(O)CCN1C(=O)/C(=C\C(Cl)=C/c2ccc([N+](=O)[O-])cc2)SC1=S	/	/	102.4*	/	/	/
SMILES	tolC growth inh	Ecoli WT expand	HePTP inh	PostGolgi ctrl	PostGolgi yeast	PLAP act
Cc1cc(C)c2cc(CN(CCO)C(c3nnnn3Cc3ccc(F)cc3)C(C)C)c(=O)[nH]c2c1 (stereo not given)	69.9*	-6.0	-4.8	11.4	-4.8	1.4
Cc1ccc(C(C)C)c(OCC(=O)Nc2ccc3c(c2)nc(CN2CCCC2)n3C)c1	/	-3.0	/	5.3	5.0	2*
CCc1nnc2sc(-c3cc(-c4ccccc4)nc4ccccc34)nn12	-0.8	-6.0	2.7	33.9*	15.8	1
O=C1CC(N2CCC(O)CC2)C(=O)N1c1ccc(I)cc1 (stereo not given)	/	/	3.7	/	/	/
CCn1cc(C(=O)O)c(=O)c2cc3c(cc21)OCO3	100.0*	/	/	/	/	/
COc1ccc(N2CCN(C(c3cccs3)c3nnnn3C3CCCC3)CC2)cc1 (stereo not given)	24.5	-7.0	9.5	78.2*	13.4	1.1
CCOC(=O)C1=C(N2CCCCC2)c2cc3c(n2C1=O)CCCC3	31.9	14.0	0.2	33.0*	2.0	1
O=C(O)C(Cc1ccc(O)cc1)c1ccccc1 (stereo not given)	/	/	-25.9	/	/	/
N#C/C(=C\c1ccc(-c2ccc(Cl)cc2)o1)c1ccc(Cl)cc1	/	/	-7.5	/	/	/
Clc1ccc(OCCN2CCN(c3ncnc4sccc34)CC2)cc1	94.5*	5.0	6.2	33.0*	-10.6	1.7
Cc1c(C(=O)Nc2cccc3cccnc23)oc2ccccc12	-12.4	-13.0	6.2	-6.9	1.1	1
